Measured values published in ChEMBL document CHEMBL1124737, “Synthesis and alpha 2-adrenoceptor effects of substituted catecholimidazoline and catecholimidazole analogues in human platelets” (J Med Chem, 1990).

Experiments:
Homo sapiens [1] = species on record: Homo sapiens; test: Inhibition potency against primary wave responses to epinephrine; type: functional, organism-based; conditions: read-out: pA2 (converted)
Homo sapiens [2] = species on record: Homo sapiens; test: Log concentration that produces maximum response against epinephrine-induced platelet aggregation; type: functional, organism-based
Homo sapiens [3] = species on record: Homo sapiens; test: Stimulatory activity against serotonin secretion (SEC).; type: functional, organism-based
Homo sapiens [4] = species on record: Homo sapiens; test: Inhibition of AA+phentolamine by the compound in response of AGG; type: functional, organism-based
How it was run: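 Citrated platelet-rich plasma from medication-free human volunteers was read by Born turbidometric aggregometry. Phentolamine (1 μM) was added 1 min before the drug and 2 min before arachidonic acid, used at the minimum concentration giving maximal aggregation. IC50 was taken from the maximal change in light transmittance after 4 min, read from percent inhibition versus log concentration plots. Data are from 3–5 preparations.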

Homo sapiens [5] = species on record: Homo sapiens; test: Inhibition of ADP by the compound in response of AGG; type: functional, organism-based
How it was run: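 The drug was added 1 min before ADP, used at the minimum concentration giving maximal aggregation, in citrated human platelet-rich plasma from medication-free donors. Born turbidometric aggregometry was used. IC50 came from the maximal change in light transmittance after 6 min, using percent inhibition versus log concentration plots. Data are from 3–5 preparations.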

Homo sapiens [6] = species on record: Homo sapiens; test: Inhibition of Arachidonic acid by the compound in response of AGG; type: functional, organism-based
How it was run: (§1)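 Human platelet-rich plasma from medication-free volunteers, citrate anticoagulated (9:1). Inducer at the minimum concentration giving maximal aggregation. Inhibitor added 1 min before inducer. Turbidometric (Born) aggregation read as the maximal change in light-transmittance amplitude after 4 min. U46619 runs include 1 mM aspirin. IC50 taken from percent inhibition vs log concentration plots; 3–5 preparations.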

Homo sapiens [7] = species on record: Homo sapiens; test: Inhibition of U-46,619 by the compound in response of AGG; type: functional, organism-based; how it was run: as §1
Homo sapiens [8] = species on record: Homo sapiens; test: Inhibition of U-46,619 + phentolamine by the compound in response of AGG; type: functional, organism-based
How it was run: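 Human citrated platelet-rich plasma was incubated with 1 mM aspirin. Phentolamine (1 μM) was added 1 min before the drug and 2 min before U46619, used at the minimal maximally-aggregating concentration. Turbidometric aggregation was followed, and IC50 was based on the maximal transmittance change at 4 min, from percent inhibition versus log concentration plots. Data are from 3–5 preparations.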

[9] = target: Serotonin (5-HT) receptor; test: Inhibition of AA+phentolamine by the compound in response of SEC; type: functional, Homo sapiens
How it was run: (§2)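 Phentolamine 1 μM added 1 min before the test drug and 2 min before the inducer (AA or U46619, at minimum maximally effective concentration). Aspirin 1 mM in U46619 runs. Secretion read as radioactivity release. IC50 from percent inhibition vs log concentration; 3–5 preparations.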

[10] = target: Serotonin (5-HT) receptor; test: Inhibition of ADP by the compound in response of SEC; type: functional, Homo sapiens
How it was run: (§3)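 Inducer at the minimum concentration giving maximal aggregation; inhibitor added 1 min before it. Dense-granule secretion measured as release of radioactivity. U46619 runs include 1 mM aspirin. IC50 from percent inhibition vs log concentration; 3–5 preparations.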

[11] = target: Serotonin (5-HT) receptor; test: Inhibition of Arachidonic acid by the compound in response of SEC; type: functional, Homo sapiens; how it was run: as §3
[12] = target: Serotonin (5-HT) receptor; test: Inhibition of U-46,619 by the compound in response of SEC; type: functional, Homo sapiens; how it was run: as §3
[13] = target: Serotonin (5-HT) receptor; test: Inhibition of U-46,619 + phentolamine by the compound in response of SEC; type: functional, Homo sapiens; how it was run: as §2
Homo sapiens [14] = species on record: Homo sapiens; test: Effective concentration for primary wave aggregation was determined; type: functional, organism-based
How it was run: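 Citrated (9:1) platelet-rich plasma from medication-free human donors. Compound given alone to platelets preincubated 1 min with 1 mM aspirin. Born turbidometric aggregation, maximal change in light transmittance amplitude. EC50 taken from individual plots of percent response versus log concentration. Values in parentheses give number of experiments.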

Homo sapiens [15] = species on record: Homo sapiens; test: Effective concentration for secondary wave aggregation was determined; type: functional, organism-based
Homo sapiens [16] = species on record: Homo sapiens; test: Log concentration that produces maximum response against epinephrine-induced platelet aggregation (primary wave AGG); type: functional, organism-based
Homo sapiens [17] = species on record: Homo sapiens; test: Inhibitory concentration of compound against primary aggregation of induced by R-8; type: functional, organism-based

## Oc1ccc(C[C@H]2CNC=N2)cc1O
Homo sapiens [1]
  Kb: 3.24 µM

## Oc1ccc(C(O)c2ncc[nH]2)cc1O (configuration not stated)
Homo sapiens [2]
  EC50: 38.9 µM

## Cl.Oc1ccc(Cc2ncc[nH]2)cc1O
Homo sapiens [3]
  IC50: 36.3 µM
Homo sapiens [4]
  IC50: 145 µM
Homo sapiens [5]
  IC50: 263 µM
Homo sapiens [6]
  IC50: 661 µM
Homo sapiens [7]
  IC50: 1620 µM
Homo sapiens [8]
  IC50: 741 µM
[9]
  Log IC50: -3.79
[10]
  Log IC50: -3.46
[11]
  Log IC50: -3.18
[12]
  Log IC50: -2.81
[13]
  Log IC50: -3.09

## Oc1ccc(C[C@@H]2CNC=N2)cc1O
Homo sapiens [14]
  EC50: 5.03 µM
Homo sapiens [15]
  EC50: 4.89 µM
Homo sapiens [16]
  EC50: 5.13 µM

## COC(=O)[C@@H]1[C@H]2C[C@H]3c4[nH]c5ccccc5c4CCN3C[C@@H]2CC[C@@H]1O [YOHIMBINE]
Homo sapiens [17]
  IC50: 1.1 µM
